From ChEMBL document CHEMBL1124363, “Photoaffinity, biotinyl, and iodo analogues as probes for vasotocin receptors” (1989)
Where a SMILES comes first, the peptide text is derived from it. Bridges are numbered along the chain shown (N, C = ends). [ ]: non-standard residue; d: D form. The star is where a group is joined. Biotin = O=C1N[C@H]2[C@H](CS[C@H]2CCCCC(=O)*)N1; Phe(4-NH2) = Nc1ccc(C[C@H](N)C(=O)O)cc1; Mpa = O=C(O)CCS

What was measured:
[1] = Effective concentration of compound for half-maximal response in hydroosmotic toad bladder assay; assay type: functional; conditions: Amphibia; read-out: ED50 (the source's name)
Method in brief: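 Toad hemibladders filled with Ringer's fluid diluted to half-strength with distilled water. Net osmotic water flux across the bladder wall measured gravimetrically by the Bentley method. ED-50 taken as the concentration giving a half-maximal water flow response.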

[2] = test system: Rattus norvegicus; assay: Pressor activity of compound was assayed on urethane-anesthetized, phenoxybenzamine-treated rats; assay type: functional; parameters: unit not given here
[3] = organism: Rattus norvegicus; assay: Antidiuretic activity of compound was assayed on water-loaded rats; assay type: functional, Urine

Structure (SMILES) | EC50 [1] [nM] | Pressor activity [2] | Antidiuretic activity [3] [U/mg]
CC[C@H](C)[C@@H]1NC(=O)[C@H](Cc2ccc(O)cc2)NC(=O)[C@@H](N)CSSC[C@@H](C(=O)N2CCC[C@H]2C(=O)N[C@@H](CCCN=C(N)N)C(=O)NCC(N)=O)NC(=O)[C@H](CC(N)=O)NC(=O)[C@H](CCC(N)=O)NC1=O [VASOTOCIN] (HELM PEPTIDE1{C.Y.I.Q.N.C.P.R.G.[am]}$PEPTIDE1,PEPTIDE1,1:R3-6:R3$$$V2.0) | 0.022 | 160 | 231
CC[C@H](C)[C@@H]1NC(=O)[C@H](Cc2ccccc2)NC(=O)[C@@H](N)CSSC[C@@H](C(=O)N2CCC[C@H]2C(=O)N[C@@H](CCCN=C(N)N)C(=O)N[C@@H](Cc2ccc(O)cc2)C(N)=O)NC(=O)[C@H](CC(N)=O)NC(=O)[C@H](CCC(N)=O)NC1=O (HELM PEPTIDE1{C.F.I.Q.N.C.P.R.Y.[am]}$PEPTIDE1,PEPTIDE1,1:R3-6:R3$$$V2.0) | 2.1 | 0 | 2.8
CC[C@H](C)[C@@H]1NC(=O)[C@H](Cc2ccc(O)cc2)NC(=O)CCSSC[C@@H](C(=O)N2CCC[C@H]2C(=O)N[C@@H](CCCN=C(N)N)C(=O)N[C@@H](Cc2ccc(N)cc2)C(N)=O)NC(=O)[C@H](CC(N)=O)NC(=O)[C@H](CCC(N)=O)NC1=O (HELM PEPTIDE1{[O=C(CCS[*:3])[*:2]].Y.I.Q.N.C.P.R.[Nc1ccc(C[C@H](N[*:1])C(=O)[*:2])cc1].[am]}$PEPTIDE1,PEPTIDE1,1:R3-6:R3$$$V2.0) | 0.13 | 0 | 66
CC[C@H](C)[C@@H]1NC(=O)[C@H](Cc2ccc(O)cc2)NC(=O)CCSSC[C@@H](C(=O)N2CCC[C@H]2C(=O)N[C@@H](CCCN=C(N)N)C(=O)N[C@@H](Cc2ccc(N=[N+]=[N-])cc2)C(N)=O)NC(=O)[C@H](CC(N)=O)NC(=O)[C@H](CCC(N)=O)NC1=O (HELM PEPTIDE1{[O=C(CCS[*:3])[*:2]].Y.I.Q.N.C.P.R.[[N-]=[N+]=Nc1ccc(C[C@H](N[*:1])C(=O)[*:2])cc1].[am]}$PEPTIDE1,PEPTIDE1,1:R3-6:R3$$$V2.0) | 0.09 |  | 40
CC[C@H](C)[C@@H]1NC(=O)[C@H](Cc2ccccc2)NC(=O)[C@@H](N)CSSC[C@@H](C(=O)N2CCC[C@H]2C(=O)N[C@@H](CCCN=C(N)N)C(=O)N[C@@H](Cc2ccc(O)c(I)c2)C(N)=O)NC(=O)[C@H](CC(N)=O)NC(=O)[C@H](CCC(N)=O)NC1=O (HELM PEPTIDE1{C.F.I.Q.N.C.P.R.[O=C([C@H](Cc1ccc(O)c(I)c1)N[*:1])[*:2]].[am]}$PEPTIDE1,PEPTIDE1,1:R3-6:R3$$$V2.0) | 2.5 |  | 0.41

Continued, in another order:

EC50 [1] [nM] | Structure (SMILES) | Pressor activity [2] | Antidiuretic activity [3] [U/mg]
0.49 | CC[C@H](C)[C@@H]1NC(=O)[C@H](Cc2ccc(O)cc2)NC(=O)[C@@H](N)CSSC[C@@H](C(=O)N2CCC[C@H]2C(=O)N[C@@H](CCCN=C(N)N)C(=O)N[C@@H](Cc2ccc(O)cc2)C(N)=O)NC(=O)[C@H](CC(N)=O)NC(=O)[C@H](CCC(N)=O)NC1=O (HELM PEPTIDE1{C.Y.I.Q.N.C.P.R.Y.[am]}$PEPTIDE1,PEPTIDE1,1:R3-6:R3$$$V2.0) | 0 | 25
12 | CC[C@H](C)[C@@H]1NC(=O)[C@H](Cc2ccc(O)cc2)NC(=O)CCSSC[C@@H](C(=O)N2CCC[C@H]2C(=O)N[C@@H](CCCN=C(N)N)C(=O)N[C@@H](Cc2ccc(NC(=O)CCCC[C@@H]3SC[C@@H]4NC(=O)N[C@@H]43)cc2)C(N)=O)NC(=O)[C@H](CC(N)=O)NC(=O)[C@H](CCC(N)=O)NC1=O ([Mpa]YIQNCPR[Phe(4-NH2)](Biotin)-NH2; disulfide 1-6) |  | 23
